The source of these data is ChEMBL document CHEMBL1147050, “Small-molecule agonists for the glucagon-like peptide 1 receptor” (Proc Natl Acad Sci U S A, 2007).

Calls of active or inactive are those of the source. The calls are words filed in the database; no cut-off is given here.

Assay [1] addresses T1, Gastric inhibitory polypeptide receptor (Homo sapiens) (UniProt P48546).
T1 sequence (whole entry): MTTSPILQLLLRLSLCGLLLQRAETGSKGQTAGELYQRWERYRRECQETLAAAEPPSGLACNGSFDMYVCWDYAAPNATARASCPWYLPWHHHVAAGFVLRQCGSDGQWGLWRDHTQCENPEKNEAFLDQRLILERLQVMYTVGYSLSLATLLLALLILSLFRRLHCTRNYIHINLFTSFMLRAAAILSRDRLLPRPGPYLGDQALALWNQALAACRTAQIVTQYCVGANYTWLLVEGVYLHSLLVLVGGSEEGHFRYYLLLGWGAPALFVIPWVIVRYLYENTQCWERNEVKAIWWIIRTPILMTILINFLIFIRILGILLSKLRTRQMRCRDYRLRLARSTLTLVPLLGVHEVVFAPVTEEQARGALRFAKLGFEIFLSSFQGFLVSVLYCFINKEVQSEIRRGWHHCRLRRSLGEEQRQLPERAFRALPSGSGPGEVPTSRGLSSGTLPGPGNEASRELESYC
The assay can be described thus: Agonist activity at human GIP receptor expressed in BHK cells assessed as cAMP accumulation. It is filed as functional, cell-based. (In general: Changes in cAMP serve as a functional read-out for many G protein-coupled receptors.)

For assay [2], the target named is T2, Glucagon-like peptide 1 receptor (Homo sapiens, UniProt P43220). The assay can be described thus: Agonist activity at human GLP1 receptor expressed in BHK cells assessed as cAMP accumulation. The assay is classed as functional, cell-based.
T2 sequence (P43220 whole entry): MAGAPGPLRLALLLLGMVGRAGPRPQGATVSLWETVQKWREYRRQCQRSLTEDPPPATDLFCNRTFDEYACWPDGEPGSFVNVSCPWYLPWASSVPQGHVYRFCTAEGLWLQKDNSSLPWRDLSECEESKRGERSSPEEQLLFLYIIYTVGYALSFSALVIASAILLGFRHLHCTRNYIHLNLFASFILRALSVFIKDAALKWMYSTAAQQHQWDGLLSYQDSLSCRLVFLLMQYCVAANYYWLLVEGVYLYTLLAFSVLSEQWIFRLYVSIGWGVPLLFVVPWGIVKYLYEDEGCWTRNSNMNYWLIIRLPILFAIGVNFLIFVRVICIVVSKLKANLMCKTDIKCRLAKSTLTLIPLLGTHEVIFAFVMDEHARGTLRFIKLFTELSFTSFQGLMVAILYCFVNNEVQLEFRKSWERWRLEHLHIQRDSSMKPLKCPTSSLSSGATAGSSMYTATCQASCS
Assay [3] has as its target T2, Glucagon-like peptide 1 receptor. Description: Increase in [125I]GLP1 binding to human GLP1 receptor expressed in BHK cells. The assay is classed as cell-based. An outline of the steps:
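BHK-cell plasma membranes expressing human GLP-1 receptor with 125I-GLP-1(7–36)amide tracer (50,000 cpm/well) in 25 mM Hepes, 0.1% BSA, pH 7.4; final DMSO 4.4%. Incubated 1 h at 37°C, then vacuum filtration and one wash. Nonspecific binding defined with 1 μM GLP-1; triplicates; curves fitted as one-site competition.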

Assay [4] addresses Glucagon receptor (Homo sapiens) (UniProt P47871). The assay can be described thus: Agonist activity at human glucagon receptor expressed in BHK cells assessed as cAMP accumulation. The assay is classed as functional, cell-based.
For assay [5], the target named is T3, Glucagon-like peptide 2 receptor (Homo sapiens) (UniProt O95838).
T3 sequence (whole entry): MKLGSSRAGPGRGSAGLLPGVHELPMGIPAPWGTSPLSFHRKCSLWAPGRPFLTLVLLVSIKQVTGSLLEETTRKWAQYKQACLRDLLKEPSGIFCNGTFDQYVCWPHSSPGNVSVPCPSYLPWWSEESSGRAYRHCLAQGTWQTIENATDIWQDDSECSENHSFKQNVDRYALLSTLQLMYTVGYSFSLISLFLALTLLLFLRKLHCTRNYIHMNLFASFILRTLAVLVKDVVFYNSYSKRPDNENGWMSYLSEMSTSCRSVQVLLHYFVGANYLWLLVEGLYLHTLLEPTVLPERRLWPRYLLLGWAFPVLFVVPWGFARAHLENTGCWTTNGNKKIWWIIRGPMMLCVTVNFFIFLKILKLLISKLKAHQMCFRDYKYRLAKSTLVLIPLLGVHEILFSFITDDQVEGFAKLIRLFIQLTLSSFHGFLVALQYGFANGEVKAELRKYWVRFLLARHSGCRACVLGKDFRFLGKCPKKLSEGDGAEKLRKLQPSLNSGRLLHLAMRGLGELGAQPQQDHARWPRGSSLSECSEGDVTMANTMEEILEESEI
Description: Agonist activity at human GLP2 receptor expressed in BHK cells assessed as cAMP accumulation. The assay is classed as functional, cell-based.

For assay [6], the species on record is Mus musculus. The assay can be described thus: Induction of 3 mM glucose-induced insulin release in CD1 wild type mouse pancreatic islets at 1000 nM. The assay is classed as functional. The essentials:
(§1)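 Adult CD1 wild-type mouse islets were isolated by collagenase digestion, cultured overnight in RPMI 1640 with 10% newborn calf serum, and perifused the next day. Columns held 30 islets, run at 37 °C and 0.30 ml/min in pH 7.4 Hepes buffer with albumin. After 30 min basal perifusion at 3 mM glucose, glucose was 3 mM from 0–60 min, then 10 mM. Agent was present 10–70 min (final DMSO ≤0.1%). Three groups of 30 islets, mean ± SEM.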

The species entered for assay [7] is Mus musculus. The assay can be described thus: Induction of 3 mM glucose-induced insulin release in CD1 wild type mouse pancreatic islets at 100 nM. It is filed as functional. An outline of the steps:
as §1

The species named for assay [8] is Mus musculus. The assay can be described thus: Induction of 10 mM glucose-induced insulin release in CD1 GLP1 receptor knockout mouse pancreatic islets at 1000 nM. It is filed as functional. The essentials: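 Islets came from CD1 GLP-1 receptor knockout mice, isolated by collagenase and cultured overnight, then perifused at 37 °C, 0.30 ml/min, 30 islets per column. After 30 min at 3 mM glucose, glucose was 3 mM from 0–30 min, then 10 mM. Agents were present 10–60 min, with DMSO ≤0.1% and a 10 μM imidazoline control. Three groups of 30 islets, mean ± SEM.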

The species named for assay [9] is Mus musculus. The assay can be described thus: Induction of 10 mM glucose-induced insulin release in CD1 wild type mouse pancreatic islets at 100 nM. The assay is classed as functional. An outline of the steps: as §1
Assay [10] is filed under the species Mus musculus. Description: Induction of 10 mM glucose-induced insulin release in CD1 GLP1 receptor knockout mouse pancreatic islets at 100 nM. The assay is classed as functional.
Assay [11] concerns Pancreas. Description: Induction of 10 mM glucose-induced insulin release in Sprague-Dawley rat pancreas at 10 uM. The assay is classed as functional, tissue-based. The essentials: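 Pancreas from male SD rats perfused at 37°C with oxygenated Krebs Ringer containing 0.25% BSA, 4% Dextran T-70 and 2 mM calcium, total flow 1.9 ml/min. Compound (final DMSO 0.25%) given at t = 20–40 min with 10 mM glucose; insulin release followed; two to three experiments, mean ± SD.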

Assay [12] is filed under the species Mus musculus. The assay can be described thus: Induction of 10 mM glucose-induced insulin release in CD1 wild type mouse pancreatic islets at 1000 nM. It is filed as functional. The essentials: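 Islets from adult CD1 mice isolated by collagenase and cultured overnight in RPMI 1640 with 10% newborn calf serum. Groups of 30 islets perifused at 37°C, 0.30 ml/min, in Hepes-bicarbonate buffer with albumin. Glucose 3 mM from 0–60 min, then 10 mM; compound added at 10 min and removed at 70 min. Final DMSO ≤0.1%. Three groups per condition.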

Glucagon receptor (Homo sapiens), sequence (P47871 whole entry): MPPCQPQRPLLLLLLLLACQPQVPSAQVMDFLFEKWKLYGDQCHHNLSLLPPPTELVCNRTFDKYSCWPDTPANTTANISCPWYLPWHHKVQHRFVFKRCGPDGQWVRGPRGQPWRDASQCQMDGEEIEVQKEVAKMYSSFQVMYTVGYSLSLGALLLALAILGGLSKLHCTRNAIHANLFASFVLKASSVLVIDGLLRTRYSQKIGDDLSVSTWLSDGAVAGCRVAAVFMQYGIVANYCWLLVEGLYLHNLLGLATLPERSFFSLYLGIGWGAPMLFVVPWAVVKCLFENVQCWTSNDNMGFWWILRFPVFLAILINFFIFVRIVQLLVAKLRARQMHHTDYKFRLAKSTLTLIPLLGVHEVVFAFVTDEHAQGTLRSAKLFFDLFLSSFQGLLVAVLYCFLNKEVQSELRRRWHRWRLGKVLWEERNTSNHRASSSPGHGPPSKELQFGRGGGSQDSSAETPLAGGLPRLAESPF

A word on the EC50: it is the concentration that produces a half-maximal response. Consider `Cc1cnc(Sc2nc3cc(Cl)c(Cl)cc3nc2C(F)(F)F)s1`, for which the outcome in assay [1], in assay [4] and in assay [5] was inactive. In [2], the EC50 was determined as 1400 nM. In addition, the Activity result in assay [3] is “Dose-dependent effect”.

For `CC[C@H](C)[C@H](NC(=O)[C@H](Cc1ccccc1)NC(=O)[C@H](CCC(=O)O)NC(=O)[C@H](CCCCN)NC(=O)[C@H](C)NC(=O)[C@H](C)NC(=O)[C@H](CCC(N)=O)NC(=O)CNC(=O)[C@H](CCC(=O)O)NC(=O)[C@H](CC(C)C)NC(=O)[C@H](Cc1ccc(O)cc1)NC(=O)[C@H](CO)NC(=O)[C@H](CO)NC(=O)[C@@H](NC(=O)[C@H](CC(=O)O)NC(=O)[C@H](CO)NC(=O)[C@@H](NC(=O)[C@H](Cc1ccccc1)NC(=O)[C@@H](NC(=O)CNC(=O)[C@H](CCC(=O)O)NC(=O)[C@H](C)NC(=O)[C@@H](N)Cc1c[nH]cn1)[C@@H](C)O)[C@@H](C)O)C(C)C)C(=O)N[C@@H](C)C(=O)N[C@@H](Cc1c[nH]c2ccccc12)C(=O)N[C@@H](CC(C)C)C(=O)N[C@H](C(=O)N[C@@H](CCCCN)C(=O)NCC(=O)N[C@@H](CCCN=C(N)N)C(=O)NCC(=O)O)C(C)C`, the result in assay [6], in assay [7], in assay [8] and in assay [10] was inactive. Also, the outcome in [9] was Active.

For `CC(C)(C)Nc1nc2cc(Cl)c(Cl)cc2nc1S(C)(=O)=O`, the outcome in assay [6], in assay [7], in assay [8], in assay [9] and in assay [10] was inactive. In addition, the outcome in assay [11], in assay [3] and in assay [12] was Active. Moreover, the half-maximal effective concentration (EC50) in [2] came to 101 nM.
